Test results as given in ChEMBL document CHEMBL1212762, “In vivo activity of ceftobiprole in murine skin infections due to Staphylococcus aureus and Pseudomonas aeruginosa” (Antimicrob Agents Chemother, 2010).

Tests used:
[1] = tested on: Pseudomonas aeruginosa; experiment: Antimicrobial activity against Pseudomonas aeruginosa OC 4351 infected in immunocompromized SKH1 mouse assessed as lesion volume at 1.6 mg/kg/day, sc measured after 48 hrs postinfection (reference value: 2234 mm3); type: functional; settings: route subcutaneous
[2] = tested on: Pseudomonas aeruginosa; experiment: Antimicrobial activity against Pseudomonas aeruginosa OC 4351 infected in immunocompromized SKH1 mouse assessed as lesion volume at 6.2 mg/kg/day, sc measured after 48 hrs postinfection (reference value: 2234 mm3); type: functional; settings: route subcutaneous
[3] = tested on: Pseudomonas aeruginosa; experiment: Antimicrobial activity against Pseudomonas aeruginosa OC 4354 infected in immunocompromized SKH1 mouse assessed as lesion volume at 1.6 mg/kg/day, sc measured after 48 hrs postinfection (reference value: 2195 mm3); type: functional; settings: route subcutaneous
[4] = tested on: Pseudomonas aeruginosa; experiment: Antimicrobial activity against Pseudomonas aeruginosa OC 4354 infected in immunocompromized SKH1 mouse assessed as log change in bacterial colony forming unit at 1.6 mg/kg/day, sc; type: functional; settings: route subcutaneous
Procedure, shortened: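 Female SKH1 hairless mice made neutropenic with ip cyclophosphamide (150 mg/kg 5 days and 100 mg/kg 1 day before infection). 0.2 ml s.c. Cytodex bead (0.1% vol/vol) inoculum in BHI: OC 4351 left flank, OC 4354 right flank. Drug s.c. at 1, 3, 25, 27 h postinfection. Killed at 48 h; skin homogenised in saline, plated on TSA 18 h 37°C; Δlog CFU/g versus inoculum. 5 mice/dose, run twice.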

[5] = fT>MIC in Staphylococcus aureus OC 8525 infected sc dosed SKH1 mouse at 50 mg/kg, sc administered twice at 1 and 3 hrs after infection; type: functional; settings: route subcutaneous
[6] = fT>MIC in Pseudomonas aeruginosa OC 4354 infected sc dosed SKH1 mouse at 50 mg/kg, sc administered twice at 1 and 3 hrs after infection; type: functional; settings: route subcutaneous
[7] = fT>MIC in Staphylococcus aureus OC 4172 infected sc dosed SKH1 mouse administered in 24 hrs dosing interval; type: functional
Procedure, shortened: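 Plasma levels came from female hairless SKH1 mice given single s.c. doses at the nape 24 h after flank s.c. infection with Cytodex beads. S. aureus work used immunocompetent mice. P. aeruginosa work used mice made neutropenic with cyclophosphamide i.p., 150 mg/kg at day −5 and 100 mg/kg at day −1. Drug assayed by HPLC with diode-array detection. Noncompartmental analysis.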

[8] = fT>MIC in Pseudomonas aeruginosa OC 4351 infected sc dosed SKH1 mouse administered in 24 hrs dosing interval; type: functional
[9] = Half life in immunocompromized SKH1 mouse plasma at 50 mg/kg, sc; type: ADME, organism-based; design: dose 50 mg/kg, route subcutaneous
[10] = Tmax in immunocompromized SKH1 mouse plasma at 50 mg/kg, sc; type: ADME, organism-based; design: dose 50 mg/kg, route subcutaneous
Procedure, shortened: (§1)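 Female SKH1 hairless mice, immunocompetent or cyclophosphamide-neutropenic, infected s.c. with MRSA OC 8525 or P. aeruginosa OC 4354 on the Cytodex beads (left flank), sterile beads on the right. Single dose 24 h later: s.c. at the nape, or linezolid 50 mg/kg oral. Plasma and skin (DMSO homogenate) sampled over time, HPLC with diode array.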

[11] = Tmax in immunocompromized SKH1 mouse skin at 50 mg/kg, sc; type: ADME, organism-based, Zone of skin; design: dose 50 mg/kg, route subcutaneous; procedure, shortened: as §1
[12] = Tmax in Staphylococcus aureus infected […] SKH1 mouse skin at 50 mg/kg, sc; type: ADME, organism-based, Zone of skin; design: dose 50 mg/kg, route subcutaneous
[13] = tested on: Plasma; experiment: fCmax in immunocompromized SKH1 mouse plasma at 50 mg/kg, sc; type: ADME, organism-based; design: dose 50 mg/kg, route subcutaneous; settings: in vivo; procedure, shortened: as §1
[14] = tested on: Zone of skin; experiment: fCmax in Staphylococcus aureus infected […] SKH1 mouse skin at 50 mg/kg, sc; type: ADME, organism-based; design: dose 50 mg/kg, route subcutaneous; settings: in vivo
[15] = tested on: Plasma; experiment: fAUC (0-infinity) in immunocompromized SKH1 mouse plasma at 50 mg/kg, sc; type: ADME, organism-based; design: dose 50 mg/kg, route subcutaneous; settings: in vivo; procedure, shortened: as §1
[16] = tested on: Zone of skin; experiment: fAUC (0-infinity) in immunocompromized SKH1 mouse skin at 50 mg/kg, sc; type: ADME, organism-based; design: dose 50 mg/kg, route subcutaneous; settings: in vivo; procedure, shortened: as §1
[17] = tested on: Zone of skin; experiment: fAUC (0-infinity) in Staphylococcus aureus infected immunocompromized SKH1 mouse skin at 50 mg/kg, sc; type: ADME, organism-based; design: dose 50 mg/kg, route subcutaneous; settings: in vivo
[18] = tested on: Staphylococcus aureus; experiment: Antimicrobial activity against methicillin-resistant Staphylococcus aureus OC 8525 assessed as inhibition of growth by broth microdilution method; type: functional
[19] = tested on: Pseudomonas aeruginosa; experiment: Antimicrobial activity against Pseudomonas aeruginosa OC 4351 assessed as inhibition of growth by broth microdilution method; type: functional
[20] = Half life in immunocompetent SKH1 mouse skin at 50 mg/kg, sc; type: ADME, organism-based, Zone of skin; design: dose 50 mg/kg, route subcutaneous; procedure, shortened: as §1
[21] = Half life in Staphylococcus aureus infected immunocompetent SKH1 mouse skin at 50 mg/kg, sc; type: ADME, organism-based, Zone of skin; design: dose 50 mg/kg, route subcutaneous; procedure, shortened: as §1
[22] = Tmax in immunocompetent SKH1 mouse skin at 50 mg/kg, sc; type: ADME, organism-based, Zone of skin; design: dose 50 mg/kg, route subcutaneous; procedure, shortened: as §1
[23] = Tmax in Staphylococcus aureus infected immunocompetent SKH1 mouse skin at 50 mg/kg, sc; type: ADME, organism-based, Zone of skin; design: dose 50 mg/kg, route subcutaneous; procedure, shortened: as §1
[24] = tested on: Plasma; experiment: fCmax in immunocompetent SKH1 mouse plasma at 12.5 mg/kg, sc; type: ADME, organism-based; design: dose 12.5 mg/kg, route subcutaneous; settings: in vivo; procedure, shortened: as §1
[25] = tested on: Plasma; experiment: fCmax in immunocompetent SKH1 mouse plasma at 50 mg/kg, sc; type: ADME, organism-based; design: dose 50 mg/kg, route subcutaneous; settings: in vivo; procedure, shortened: as §1
[26] = tested on: Zone of skin; experiment: fCmax in immunocompetent SKH1 mouse skin at 50 mg/kg, sc; type: ADME, organism-based; design: dose 50 mg/kg, route subcutaneous; settings: in vivo; procedure, shortened: as §1
[27] = tested on: Plasma; experiment: fAUC (0-infinity) in immunocompetent SKH1 mouse plasma at 12.5 mg/kg, sc; type: ADME, organism-based; design: dose 12.5 mg/kg, route subcutaneous; settings: in vivo; procedure, shortened: as §1
[28] = tested on: Plasma; experiment: fAUC (0-infinity) in immunocompetent SKH1 mouse plasma at 50 mg/kg, sc; type: ADME, organism-based; design: dose 50 mg/kg, route subcutaneous; settings: in vivo; procedure, shortened: as §1
[29] = tested on: Staphylococcus aureus; experiment: Antimicrobial activity against methicillin-resistant Staphylococcus aureus OC 8525 infected in SKH1 mouse assessed as log change in bacterial colony forming unit per gram of skin tissue at 1.6 mg/kg/day, sc (reference value: 0.8 deltalog CFU); type: functional; settings: route subcutaneous
Procedure, shortened: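 Female hairless immunocompetent SKH1 mice were anaesthetised and injected s.c. with 0.2 ml Cytodex bead inoculum (0.1% vol/vol beads in BHI; 6.7–7.0 log10 CFU/mouse): MSSA OC 4172 in the left flank, MRSA OC 8525 in the right. Drug was given at 1, 3, 25 and 27 h post-infection. At 48 h, flank lesions were excised, weighed and homogenised in saline, then plated on TSA (18 h, 37°C). The value is Δlog CFU/g versus the inoculum, from 5 mice/dose, run twice and pooled.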

[30] = tested on: Staphylococcus aureus; experiment: Antimicrobial activity against methicillin-resistant Staphylococcus aureus OC 8525 infected immunocompetent SKH1 mouse assessed as lesion volume at 25 mg/kg/day, sc measured after 48 hrs postinfection (reference value: 1535 mm3); settings: route subcutaneous
[31] = tested on: Staphylococcus aureus; experiment: Antimicrobial activity against methicillin-resistant Staphylococcus aureus OC 8525 infected immunocompetent SKH1 mouse assessed as lesion volume at 1.6 mg/kg/day, sc measured after 48 hrs postinfection (reference value: 1535 mm3); settings: route subcutaneous
[32] = tested on: Staphylococcus aureus; experiment: Antimicrobial activity against methicillin-susceptible Staphylococcus aureus Smith OC 4172 infected immunocompetent SKH1 mouse assessed as lesion volume at 1.6 mg/kg/day, sc measured after 48 hrs postinfection (reference value: 1181 mm3); settings: route subcutaneous
[33] = tested on: Staphylococcus aureus; experiment: Antimicrobial activity against methicillin-susceptible Staphylococcus aureus Smith OC 4172 infected immunocompetent SKH1 mouse assessed as lesion volume at 6.2 mg/kg/day, sc measured after 48 hrs postinfection (reference value: 1181 mm3); settings: route subcutaneous

In the case of `Nc1nc(/C(=N/O)C(=O)N[C@@H]2C(=O)N3C(C(=O)O)=C(/C=C4\CCN([C@@H]5CCNC5)C4=O)CS[C@H]23)ns1` [CEFTOBIPROLE], the Activity [1] was 1593 mm3, the Activity [2] was 847 mm3 and the Activity [3] was 1833 mm3. For the same compound, the deltalog10CFU [4] was 1.7, the “fT>MIC” value [5] was 3.3 h and the “fT>MIC” value [6] was 2.2 h. The “fT>MIC” value [7] was over 17%, the “fT>MIC” value [8] was 9.1% and the half-life [9] was 13 min. The Tmax [10] was 7.5 min, the Tmax [11] was 15 min and the Tmax [12] was 15 min. The fCmax [13] was 69 µg/mL, the fCmax [14] was 9 µg/g and the fAUC [15] was 2011 µg·min/mL. It also gave a fAUC [16] of 690 µg·min/mL, a fAUC [17] of 704 µg·min/mL and an MIC [18] of 1 µg/mL. For the same compound, the MIC [19] was 4 µg/mL, the half-life [20] was 19 min and the half-life [21] was 15 min. It also gave a Tmax [22] of 15 min, a Tmax [23] of 15 min and a fCmax [24] of 17 µg/mL. The fCmax [25] was 66 µg/mL, the fCmax [26] was 17 µg/g and the fAUC [27] was 481 µg·min/mL. The fAUC [28] was 2336 µg·min/mL, the deltalog10CFU [29] was 0.3 and the Activity [30] was 642 mm3. The Activity [31] was 1058 mm3, the Activity [32] was 937 mm3 and the Activity [33] was 885 mm3.
